A word on the IC50: it is the concentration needed to halve the response being measured. As usually defined, the ED50 is the dose that gives a 50% effect, or the effect in half of the subjects.

In test [1] the target is Serotonin 2 (5-HT2) receptor (Rattus norvegicus, UniProt P30994+P08909+P14842). In words: In vitro binding affinity was measured on serotonergic 5-hydroxytryptamine 2 receptor by displacement of [3H]- ketanserin. The class given is protein assay. In general terms: Loss of bound radioactivity is the signal in a displacement assay; it reports binding, not function.
In test [2] the target is T1, 5-hydroxytryptamine receptor 1A (Rattus norvegicus, UniProt P19327).
T1 sequence (P19327 whole entry): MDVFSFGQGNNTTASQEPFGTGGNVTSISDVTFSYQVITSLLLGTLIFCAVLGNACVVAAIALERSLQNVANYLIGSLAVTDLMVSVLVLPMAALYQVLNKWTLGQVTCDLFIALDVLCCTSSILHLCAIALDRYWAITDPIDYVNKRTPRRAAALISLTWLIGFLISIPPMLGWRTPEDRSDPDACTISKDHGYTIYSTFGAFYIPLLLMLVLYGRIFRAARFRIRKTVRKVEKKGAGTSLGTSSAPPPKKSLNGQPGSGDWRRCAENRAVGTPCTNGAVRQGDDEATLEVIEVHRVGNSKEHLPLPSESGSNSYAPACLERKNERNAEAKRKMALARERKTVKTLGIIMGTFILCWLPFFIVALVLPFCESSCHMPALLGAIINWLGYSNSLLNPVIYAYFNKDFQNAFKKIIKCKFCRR
Nature of the test: In vitro binding affinity was measured on serotonergic 5-hydroxytryptamine 1A receptor by displacement of [3H]- tetralin. The essentials:
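Rat hippocampus membranes from male Sprague-Dawley rats, homogenized in 50 mM Tris pH 7.7, preincubated 10 min at 37 °C. Final incubation buffer was 50 mM Tris, 4 mM CaCl2, 10 μM pargyline, 0.1% ascorbic acid, pH 7.4. [3H]-8-OH-DPAT at 0.3 nM final, 30 min at 25 °C, then filtration. Nonspecific binding was defined with 10 μM serotonin.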

Test [3] relates to Mus musculus. In words: In vivo the ability to antagonize the apomorphine induced climbing response in mice. In kind it is functional. An outline of the steps:
(§1)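 Male CD-1 mice (20–25 g) were acclimated ≥30 min in wire-mesh cages. Drug in 0.5% methyl cellulose or vehicle was given po 60 min before sc apomorphine HCl 5 mg/kg in 0.0001 N HCl, N = 6/dose group. Climbing and stereotypy were scored every 5 min for 30 min, starting at 5 min. The six scores were averaged and % antagonism taken versus controls. ED50 by Litchfield–Wilcoxon.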

Test [4] concerns Mus musculus. In words: Tested in vivo for their ability to induction of catalepsy in mice. In kind it is functional. The essentials:
(§2)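 Catalepsy induction was tested in male CD-1 mice (20–25 g). Drug was given in 0.5% methyl cellulose vehicle at 0.5–2.0 mL/100 g. ED50 by Litchfield–Wilcoxon.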

In test [5] the test system is Mus musculus. In words: Tested in vivo for their ability to antagonize the apomorphine induced stereotypy response in mice. The class given is functional. The essentials:
as §1

The test system of test [6] is Mus musculus. In words: Tested in vivo for their ability to antagonize the apomorphine induced stereotypy response in mice after peroral administration. In kind it is functional. Conditions: po. An outline of the steps: as §1
Test [7] concerns Mus musculus. In words: Tested in vivo for their ability to induction of catalepsy in mice after peroral administration. In kind it is functional. The note with it: po. The essentials: as §2
The subject of test [8] is Mus musculus. In words: In vivo the ability to antagonize the apomorphine induced climbing response in mice after peroral administration. The note with it: po. The class given is functional. The essentials:
as §1

On to `O=C1C2CCCCC2C=NN1CCCCN1CCN(c2nsc3ccccc23)CC1` (stereo in doubt; 52), for which the figures for the IC50 in test [1] and in test [2] were 0.76 nM and 0.82 nM, respectively. The molecule further gave an ED50 in the test with Mus musculus [3] of 16.2 mg/kg.
With `O=C1c2ccccc2CN1CCCCN1CCN(c2nsc3ccccc23)CC1`, the IC50 in test [1] amounted to 5.1 nM; in test [2], 7 nM. Further, the ED50 was above 360 mg/kg in the test on Mus musculus [4]; 24.7 mg/kg in the test on Mus musculus [5]; 6.3 mg/kg with Mus musculus [3] (Mus musculus, read-out: ED50).
Regarding `O=C1Cc2ccccc2C(=O)N1CCCCN1CCN(c2nsc3ccccc23)CC1`, the 50% inhibitory concentration (IC50) in test [1] worked out at 4.7 nM; in test [2], 1.8 nM. The ED50 in the test with Mus musculus [4] stood at 133 mg/kg; in the test with Mus musculus [5], 40.3 mg/kg; with Mus musculus [3] (Mus musculus, read-out: ED50), 12.2 mg/kg.
`O=C1c2ccccc2C(=O)N1CCCCN1CCN(c2nsc3ccccc23)CC1`: the values for the IC50 in test [1] and in test [2] were 7.6 nM and 0.19 nM, respectively. In addition, the ED50 with Mus musculus [3] (Mus musculus, read-out: ED50) amounted to 6.2 mg/kg.
`CCOC(=O)n1c2ccccc2c(=O)n1CCCCN1CCN(c2nsc3ccccc23)CC1`: the IC50 in test [1] turned out to be 7.9 nM; in test [2] it was 33 nM. In addition, the ED50 in the test with Mus musculus [3] (Mus musculus, read-out: ED50) was above 25 mg/kg.
Regarding `O=c1c2ccccc2nnn1CCCCN1CCN(c2nsc3ccccc23)CC1`, the median effective dose (ED50) was found to be 57.8 mg/kg with Mus musculus [6], 252 mg/kg in the test with Mus musculus [7] and 19.1 mg/kg in the test on Mus musculus [8]. Further, the figures for the 50% inhibitory concentration (IC50) in test [1] and in test [2] were 2.9 nM and 1.7 nM, respectively.
With `O=C1C2CCCCC2C=NN1CCCCN1CCN(c2nsc3ccccc23)CC1` (stereo in doubt; 53), the IC50 in test [1] worked out at 0.38 nM; in test [2], 0.021 nM. Besides, in the test with Mus musculus [3] (Mus musculus, read-out: ED50), the ED50 amounted to 25 mg/kg.
Regarding `Cc1nn(CCCCN2CCN(c3nsc4ccccc34)CC2)c(=O)c2ccccc12`, in the test on Mus musculus [8], the ED50 stood at 30.4 mg/kg. The IC50 was determined as 0.84 nM in test [1] and 3.4 nM in test [2].
Regarding `O=c1c2ccccc2ncn1CCCCN1CCN(c2nsc3ccccc23)CC1`, the 50% effect level with Mus musculus [8] (ED50) was put at a dose of 6.2 mg/kg. The IC50 in test [1] is 2.3 nM; in test [2], 0.59 nM.
Turning to `O=C(CCCN1CCC(O)(c2ccc(Cl)cc2)CC1)c1ccc(F)cc1` [HALOPERIDOL], the values for the ED50 in the test with Mus musculus [4] and in the test on Mus musculus [5] were 3 mg/kg and 0.9 mg/kg, respectively.
Turning to `O=c1c2ccccc2[nH]n1CCCCN1CCN(c2nsc3ccccc23)CC1`, the 50% effective dose (ED50) with Mus musculus [8] was above 25 mg/kg. Further, the half-inhibitory concentration (IC50) in test [1] turned out to be 150 nM; in test [2] it was 350 nM.
`O=c1[nH]n(CCCCN2CCN(c3nsc4ccccc34)CC2)c(=O)c2ccccc12` returned an ED50 in the test with Mus musculus [8] above 25 mg/kg. The IC50 in test [1] was determined as 76 nM; in test [2], 2.6 nM.
Consider `O=C1c2ccccc2CCN1CCCCN1CCN(c2nsc3ccccc23)CC1`, for which the IC50 in test [1] stood at 1.9 nM; in test [2] it was 0.64 nM. Also, in the test on Mus musculus [3] (Mus musculus, read-out: ED50), the ED50 was found to be 16.4 mg/kg.
Take `O=c1c2ccccc2cnn1CCCCN1CCN(c2nsc3ccccc23)CC1`: the ED50 stood at 29.8 mg/kg in the test on Mus musculus [6], 70.4 mg/kg with Mus musculus [7] and 9.5 mg/kg in the test with Mus musculus [8]. The IC50 in test [1] worked out at 1.8 nM; in test [2] it was 10 nM.
As to `O=C1c2ccccc2CCCN1CCCCN1CCN(c2nsc3ccccc23)CC1`, the IC50 in test [1] worked out at 4.2 nM; in test [2] it was 4.1 nM. Moreover, in the test on Mus musculus [3] (Mus musculus, read-out: ED50), the ED50 was above 25 mg/kg.
Take `O=c1c2ccccc2sn1CCCCN1CCN(c2nsc3ccccc23)CC1`: the median effective dose (ED50) with Mus musculus [8] was above 25 mg/kg. In addition, the half-maximal inhibitory concentration (IC50) in test [1] amounted to 140 nM; in test [2], 120 nM.
In turn, `O=C1c2ccccc2S(=O)(=O)N1CCCCN1CCN(c2nsc3ccccc23)CC1` had a median effective dose (ED50) in the test on Mus musculus [8] of 48.7 mg/kg. In addition, the IC50 in test [1] was found to be 1.1 nM; in test [2], 0.4 nM.

The record behind these values is ChEMBL document CHEMBL1127609, “Cyclic benzamides as mixed dopamine D2/serotonin 5-HT2 receptor antagonists: potential atypical antipsychotic agents” (J Med Chem, 1994).
